One block for each molecule: values may come before it. Calls of active or inactive are those of the source. The calls are words filed in the database; no cut-off is given here.
How the values were obtained:
[1] = molecular target: T1, NAD-dependent protein deacetylase sirtuin-3, mitochondrial (Homo sapiens) (UniProt Q9NTG7); test: Activation of N-terminal his-tagged human SIRT3 (114 to 380 residues) deacylation activity expressed in Escherichia coli at 10 uM using ACS2-acK642 as substrate in presence of NAD+ by NADH oxidation-coupled enzymatic assay; conditions: filed as activator
T1 sequence (whole entry): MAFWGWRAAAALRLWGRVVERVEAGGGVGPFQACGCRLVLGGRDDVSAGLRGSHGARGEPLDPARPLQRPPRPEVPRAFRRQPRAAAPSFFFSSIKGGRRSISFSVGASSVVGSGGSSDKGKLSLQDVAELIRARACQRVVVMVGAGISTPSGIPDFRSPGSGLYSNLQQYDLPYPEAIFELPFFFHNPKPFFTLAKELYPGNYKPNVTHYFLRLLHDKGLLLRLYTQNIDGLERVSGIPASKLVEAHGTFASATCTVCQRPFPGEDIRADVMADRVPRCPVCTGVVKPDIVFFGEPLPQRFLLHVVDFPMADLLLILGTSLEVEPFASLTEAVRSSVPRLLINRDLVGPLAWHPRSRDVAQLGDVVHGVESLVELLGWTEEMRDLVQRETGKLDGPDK
Method in brief: (§1)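 Coupled PncA/GDH deacylation assay following NADPH oxidation to NADP+. 1.5 μM sirtuin, 50 μM substrate peptide, 100 μM NAD+, compound at 10 μM, 5% final DMSO. Isoform-specific physiological substrates: p53-acK381 (SIRT1), […] (SIRT2), ACS2-acK642 (SIRT3), CPS1-succK537 (SIRT5). Sirtuins expressed in E. coli, Ni-NTA purified, tag cleaved, then size-exclusion chromatography.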

[2] = tested on: CAL-62; test: Anticancer activity against human CAL-62 cells assessed as reduction in cell viability at 50 uM incubated for 24 to 48 hrs under hypoxia condition by trypan blue exclusion assay; type: functional, cell-based; conditions: time 24-48 hrs, TDE = time-dependent effect
Method in brief: (§2)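 CAL-62 cells in RPMI 1640 with 10% FBS, treated with 50 μM compound (DMSO) for 24 and 48 h. Hypoxia induced with 200 μM CoCl2, kept in the medium during treatment. Viable cells counted by 0.4% trypan blue staining on a hemocytometer.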

[3] = molecular target: T1, NAD-dependent protein deacetylase sirtuin-3, mitochondrial (Homo sapiens); test: Activation of human SIRT3 overexpressing in human MDA-MB-231 cells assessed as increase in GDH activity at 50 uM incubated for 4 hrs by absorbance assay; type: cell-based
Method in brief: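 MDA-MB-231 cells exposed 4 h to 50 μM compound. 10^6 cells lysed in GDH assay buffer for 10 min on ice. Supernatant mixed with developer and glutamate, incubated 3 min at 37 °C, absorbance read at 450 nm with buffer blank subtracted. SIRT3-overexpressing MDA-MB-231 cells served as reference.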

[4] = tested on: CAL-62; test: Anticancer activity against human CAL-62 cells assessed as reduction in cell viability at 50 uM incubated for 24 to 48 hrs under normoxia condition by trypan blue exclusion assay; type: functional, cell-based; conditions: time 24-48 hrs, TDE = time-dependent effect; method in brief: as §2
[5] = tested on: CAL-62; test: Downregulation of CA-IX expression in human CAL-62 cells at 50 uM incubated for 48 hrs under hypoxia condition by Western blot analysis; type: functional, cell-based
Method in brief: (§3)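 CAL-62 or MDA-MB-231 cells made hypoxic with 200 μM CoCl2 for 24 h, then treated with 50 μM compound for 48 h with CoCl2 retained. Lysates (15 or 50 μg protein) immunoblotted for HIF-1α, EPAS-1 or CA-IX with ACTB, ECL detection. 3-TYP (1 μM) as control.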

[6] = molecular target: T2, NAD-dependent protein deacetylase sirtuin-3, mitochondrial (Homo sapiens, UniProt Q9NTG7); test: Binding affinity to N-terminal his-tagged human SIRT3 (114 to 380 residues) assessed as dissociation constant by SPR analysis
T2 sequence (Q9NTG7 whole entry): T1 sequence (whole entry)
Method in brief: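 SPR with SIRT3 amine-coupled to the chip (sodium acetate pH 4.0; 1500–4000 RU). Analytes diluted to 200 μM in HBSP (20 mM Hepes, 150 mM NaCl, 0.005% P20; 2% DMSO), injected at 5, 10, 20, 40, 80 μM at 30 μL/min. Dissociation after 180 s. Reference chip lacked ligand. Apparent KD by Scatchard analysis. Run twice.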

[7] = molecular target: T1, NAD-dependent protein deacetylase sirtuin-3, mitochondrial (Homo sapiens); test: Activation of N-terminal his-tagged human SIRT3 (114 to 380 residues) deacylation activity expressed in Escherichia coli at 100 uM using ACS2-acK642 as substrate in presence of NAD+ by NADH oxidation-coupled enzymatic assay; conditions: filed as activator
Method in brief: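 Coupled PncA/GDH deacylation assay following NADPH oxidation to NADP+. 1.5 μM SIRT3 (E. coli-expressed, tag removed) with 50 μM ACS2-acK642 peptide and 100 μM NAD+, compound at 100 μM, 5% final DMSO.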

[8] = tested on: CAL-62; test: Inhibition of clonogenicity in human CAL-62 cells at 50 uM incubated for 24 to 48 hrs under normoxia condition by crystal violet staining based assay; type: functional; conditions: time 24-48 hrs
Method in brief: (§4)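 CAL-62 cells at 80–90% confluence treated with 50 μM compound for 24 or 48 h, in normoxia or with 200 μM CoCl2 (hypoxia). 500 cells replated per 100 mm dish and grown about 7 days. Colonies fixed in 4% formaldehyde, stained with 0.5% crystal violet, and counted.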

[9] = tested on: CAL-62; test: Inhibition of clonogenicity in human CAL-62 cells at 50 uM incubated for 24 to 48 hrs under hypoxia condition by crystal violet staining based assay; type: functional; conditions: time 24-48 hrs; method in brief: as §4
[10] = molecular target: NAD-dependent protein deacylase sirtuin-5, mitochondrial (Homo sapiens) (UniProt Q9NXA8); test: Activation of N-terminal his-tagged human SIRT5 (34 to 302 residues) expressed in Escherichia coli at 10 uM using p53-acK381 as substrate in presence of NAD+ by NADH oxidation-coupled enzymatic assay
[11] = tested on: CAL-62; test: Downregulation of HIF1alpha expression in human CAL-62 cells at 50 uM incubated for 48 hrs under hypoxia condition by Western blot analysis; type: functional, cell-based; method in brief: as §3
[12] = molecular target: T3, NAD-dependent protein deacetylase sirtuin-2 (Homo sapiens) (UniProt Q8IXJ6); test: Activation of N-terminal his-tagged human SIRT2 (43 to 356 residues) expressed in Escherichia coli at 10 uM using p53-acK381 as substrate in presence of NAD+ by NADH oxidation-coupled enzymatic assay
T3 sequence (whole entry): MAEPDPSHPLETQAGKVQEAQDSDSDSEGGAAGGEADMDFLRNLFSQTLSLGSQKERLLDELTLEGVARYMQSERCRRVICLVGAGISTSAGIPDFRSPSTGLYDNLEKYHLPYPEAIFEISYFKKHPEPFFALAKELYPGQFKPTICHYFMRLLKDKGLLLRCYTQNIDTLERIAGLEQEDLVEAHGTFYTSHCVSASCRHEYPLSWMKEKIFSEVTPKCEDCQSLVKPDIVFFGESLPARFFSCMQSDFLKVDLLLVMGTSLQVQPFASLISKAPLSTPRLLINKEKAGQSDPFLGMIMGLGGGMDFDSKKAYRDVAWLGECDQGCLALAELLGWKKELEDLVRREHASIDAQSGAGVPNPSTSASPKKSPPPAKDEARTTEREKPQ

[13] = molecular target: T4, NAD-dependent protein deacetylase sirtuin-1 (Homo sapiens) (UniProt Q96EB6); test: Activation of N-terminal his-tagged human SIRT1 expressed in Escherichia coli at 10 uM using p53-acK381 as substrate in presence of NAD+ by NADH oxidation-coupled enzymatic assay; method in brief: as §1
T4 sequence (whole entry): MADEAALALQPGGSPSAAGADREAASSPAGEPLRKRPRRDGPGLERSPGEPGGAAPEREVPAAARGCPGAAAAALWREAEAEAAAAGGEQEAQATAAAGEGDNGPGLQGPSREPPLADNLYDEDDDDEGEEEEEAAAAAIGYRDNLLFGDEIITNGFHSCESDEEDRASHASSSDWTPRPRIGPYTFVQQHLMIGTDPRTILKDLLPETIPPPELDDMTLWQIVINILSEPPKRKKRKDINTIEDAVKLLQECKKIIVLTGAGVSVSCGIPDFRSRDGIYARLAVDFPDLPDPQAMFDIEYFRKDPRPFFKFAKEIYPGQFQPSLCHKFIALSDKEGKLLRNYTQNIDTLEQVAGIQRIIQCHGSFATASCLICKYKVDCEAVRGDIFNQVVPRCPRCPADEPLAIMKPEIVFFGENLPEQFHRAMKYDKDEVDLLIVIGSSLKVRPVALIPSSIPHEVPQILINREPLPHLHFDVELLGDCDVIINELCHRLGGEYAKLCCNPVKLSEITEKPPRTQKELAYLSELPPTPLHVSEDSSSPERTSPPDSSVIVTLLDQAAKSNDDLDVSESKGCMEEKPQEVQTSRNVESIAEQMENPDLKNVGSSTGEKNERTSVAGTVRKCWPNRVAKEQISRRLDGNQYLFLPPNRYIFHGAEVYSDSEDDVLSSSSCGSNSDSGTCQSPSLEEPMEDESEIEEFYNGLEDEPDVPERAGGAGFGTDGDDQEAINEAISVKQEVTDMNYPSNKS

[14] = tested on: MDA-MB-231; test: Downregulation of CA-IX expression in human MDA-MB-231 cells at 1 uM incubated for 48 hrs under hypoxia condition by Western blot analysis; type: functional, cell-based
[15] = tested on: CAL-62; test: Downregulation of CA-IX expression in human CAL-62 cells at 1 uM incubated for 48 hrs under hypoxia condition by Western blot analysis; type: functional, cell-based
[16] = tested on: CAL-62; test: Downregulation of HIF1alpha expression in human CAL-62 cells at 1 uM incubated for 48 hrs under hypoxia condition by Western blot analysis; type: functional, cell-based
[17] = tested on: MDA-MB-231; test: Downregulation of EPAS-1 expression in human MDA-MB-231 cells at 1 uM incubated for 48 hrs under hypoxia condition by Western blot analysis; type: functional, cell-based
[18] = tested on: CAL-62; test: Downregulation of EPAS-1 expression in human CAL-62 cells at 1 uM incubated for 48 hrs under hypoxia condition by Western blot analysis; type: functional, cell-based
[19] = tested on: MDA-MB-231; test: Downregulation of HIF1alpha expression in human MDA-MB-231 cells at 1 uM incubated for 48 hrs under hypoxia condition by Western blot analysis; type: functional, cell-based

Chain of NAD-dependent protein deacylase sirtuin-5, mitochondrial (Homo sapiens) (Q9NXA8 37-310 limits assumed): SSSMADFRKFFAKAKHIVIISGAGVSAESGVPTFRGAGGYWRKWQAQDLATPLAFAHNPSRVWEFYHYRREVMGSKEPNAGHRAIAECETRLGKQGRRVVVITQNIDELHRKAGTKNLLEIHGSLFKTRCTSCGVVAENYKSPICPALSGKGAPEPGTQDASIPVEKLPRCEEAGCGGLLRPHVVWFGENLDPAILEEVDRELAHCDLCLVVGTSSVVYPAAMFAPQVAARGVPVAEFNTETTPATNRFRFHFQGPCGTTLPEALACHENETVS

SMILES: CCOC(=O)C1=CN(C(=O)c2ccc(C#N)cc2)C=C(C(=O)OCC)C1c1ccccc1
- Activity [1]: 120%

SMILES: CCOC(=O)C1=CN(C(=O)c2ccc([N+](=O)[O-])cc2)C=C(C(=O)OCC)C1c1ccccc1
- Activity [1]: 120%

SMILES: CCOC(=O)C1=CN(C(=O)C2CCCCC2)C=C(C(=O)OCC)C1c1ccccc1
- Activity [1]: 120%
- Activity [7]: Active

SMILES: CCOC(=O)C1=CN(C(=O)c2ccc(Cl)cc2)C=C(C(=O)OCC)C1c1ccccc1
- Activity [1]: 120%
- Kd [6]: 74 µM
- Activity [7]: 237%

SMILES: c1cncc(-c2cnn[nH]2)c1
- Activity [14]: inactive
- Activity [15]: inactive
- Activity [16]: inactive
- Activity [17]: inactive
- Activity [18]: inactive
- Activity [19]: inactive

Now from value to molecule, other results behind:

- Activity [1]: 120%
- Activity [3]: inactive
- Kd [6]: 72 µM
SMILES: CCOC(=O)C1=CN(C(=O)c2ccc(OC)cc2)C=C(C(=O)OCC)C1c1ccccc1
- Activity [2]: Tde
- Activity [4]: Tde
- Activity [5]: Active

- Activity [10]: inactive
- Activity [12]: inactive
- Activity ([3]; filed as activator): Active
- Kd [6]: 78 µM
- Activity [7]: 217%
- Activity [13]: inactive
SMILES: CCOC(=O)C1=CN(C(=O)c2cccc(OC)c2)C=C(C(=O)OCC)C1c1ccccc1
- Activity [2]: Tde
- inhibition at 50 µM [8]: 53%
- inhibition at 50 µM [9]: 53%
- Activity [11]: Active
- Activity [4]: Tde
- Activity [5]: Active

- Activity [1]: 120%
SMILES: CCOC(=O)C1=CN(C(=O)c2cccs2)C=C(C(=O)OCC)C1c1ccccc1

- Activity [1]: 120%
- Activity [7]: 142%
SMILES: CCOC(=O)C1=CN(C(=O)c2ccc(F)cc2)C=C(C(=O)OCC)C1c1ccccc1

- Activity [1]: 120%
- Activity [7]: 204%
SMILES: CCOC(=O)C1=CN(C(=O)c2cccc(Cl)c2)C=C(C(=O)OCC)C1c1ccccc1

Reference: ChEMBL document CHEMBL5331142, “Novel 1,4-Dihydropyridines as Specific Binders and Activators of SIRT3 Impair Cell Viability and Clonogenicity and Downregulate Hypoxia-Induced Targets in Cancer Cells” (J Med Chem, 2023)
